Jurkat tox 60K: cytotoxicity toward Jurkat T cells, primary screen, cytotoxicity control, cell-based, Jurkat E6.1, 60K MLSMR library; Jurkat E6.1 viability, ATP luminescence, 48 h; inhibition, % at 4 µM; actives 1.2% (n = 56,000); AID 463, 2006;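 active means inhibition above the mean inhibition of all tested compounds plus 3 SD, cut at about 28% in these data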
Lung fibro prol: antiproliferative effect on LL 47 fibroblasts – human, LL 47 cells, CellTiter-Glo luminescence, primary screen. LL 47 human lung fibroblast viability, ATP luminescence; stronger effect = lower value. viability, % at 10 µM. actives 1.1% (n = 85,000). AID 719, 2007;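 active means viability at or below 50% in the single dose screen; inactive means viability above 50%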;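 further: compound exposure lasted 72 h before the ATP readout; 100% = median luminescence of untreated cell-only wells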
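Benchmarks: Cell-only wells, no compound | Test system: LL 47 human lung fibroblasts, passage 12 or lower | Input: 1,150 cells/well | Measured by: CellTiter-Glo luminescence measuring cellular ATP | Medium: IMEM, 15% FBS supplement | Schedule: Overnight attachment after seeding, then 72 h compound exposure at 37 °C | Doses: Compound addition at 0.1% DMSO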
HUVEC inhibit: inhibitors of HUVEC proliferation, primary screen, cell-based, 384-well; CellTiter-Glo luminescence, 72 h; stronger effect = lower value; viability, % at 10 µM (by protocol); actives 1.1% (n = 86,000); AID 648, 2007;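 active means viability at or below 30%; inactive means viability above 30%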;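 further: 100% = median luminescence of DMSO-only cell control wells on each plate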
H69AR inhibit: proliferation blockers of H69AR lung cancer cells, primary screen, cell-based, human, 86K library; H69AR lung tumor viability, ATP luminescence, 72 h; stronger effect = lower value; viability, % at 10 µM; actives 6% (n = 85,000); AID 598, 2007;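 active means viability at or below 40%; inactive means viability above 40%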;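 further: multidrug resistant small cell line overexpressing MRP-1 efflux transporter; 100% = mean luminescence of untreated control wells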
The depositor's hits bear a star; . = not tested or not shown. Most compounds without a hit are left out; they make up all but 6.6% or so of the library.

SMILES	Jurkat tox 60K	Lung fibro prol	HUVEC inhibit	H69AR inhibit
N#CCCN1CCN(CCC#N)CC1	2.7	106.8	98.8	93.8
CCOC(=O)C1=NN(c2cccc(Cl)c2)C2=NC(C)=C(C(=O)OC)C(c3cccs3)N12 (centres undefined)	.	103.3	91.1	88.7
COc1ccc2c(c1)c1nc3ccccc3nc1n2CC(=O)OC(C)C	.	38.7*	56.8	18.5*
COc1cccc(-c2nnc(NC(=O)c3ccc(S(=O)(=O)N4CC(C)OC(C)C4)cc3)o2)c1 (centres undefined)	4.0	.	.	.
Cc1nn(-c2ccccc2)c2c1/C(=N/O)CC(C)(C)C2	-5.5	96.8	105.5	30.0*
Cc1cccc(C)c1OCC(=O)Nc1oc(-c2ccccc2)c(-c2ccccc2)c1C#N	.	96.3	67.7	26.9*
CCOP(=O)(c1ccccc1)C1(O)CCCCC1 (centres undefined)	.	104.8	101.5	99.7
COc1ccc(S(=O)(=O)N2c3cc(Cl)ccc3Oc3nc4ccccc4nc32)cc1	.	56.3	47.8	29.0*
Cn1c(N2CCN(c3ccccn3)CC2)nc2c1c(=O)n(Cc1ccc(Cl)cc1)c(=O)n2C	.	97.1	73.3	84.4
CC(/C=N/Nc1nnc2c(n1)[nH]c1ccccc12)=C\c1ccco1	.	113.7	97.5	34.5*
O=C(CN(C1CC1)S(=O)(=O)c1ccc(S(=O)(=O)N2CCCCCC2)cc1)Nc1ccccc1	-4.1	93.3	77.4	37.1*
COC(=O)NC(=C(Cl)Cl)S(=O)(=O)c1ccccc1	.	33.7*	54.9	1.1*
Nc1nonc1C(=O)NCCNCc1c(OCc2ccccc2F)ccc2ccccc12	.	61.0	43.3	11.7*
CCN(CCCNC(=O)C1CCCN(S(=O)(=O)c2cnc[nH]2)C1)c1ccccc1 (centres undefined)	5.2	107.9	115.9	90.8
CCCn1c2c(c(O)c(C(=O)Nc3ccccc3)c1=O)CCCC2	2.6	99.1	114.4	88.2
COc1cc(NS(=O)(=O)c2ccc(Cl)cc2)c(C(=O)O)cc1OC	.	101.2	94.1	96.5
CCOc1ccc(NC(=O)C2CCCN(S(=O)(=O)c3cccc4nsnc34)C2)cc1 (centres undefined)	.	102.2	68.3	93.9
Cc1ccccc1C(=O)Nc1nnc(-c2ccc(F)cc2)o1	23.7	85.2	64.8	35.6*
CCOc1ccc(C(=O)NCCn2cc(SCC(=O)Nc3cc(C)on3)c3ccccc32)cc1	9.9	96.6	84.0	32.7*
CCn1c2ccccc2c2cc(/C=N/n3cn[nH]c3=S)ccc21	.	84.9	76.0	15.2*
Cc1cccc(C(=O)N2CCN(c3ncnc4c3cnn4-c3ccccc3)CC2)c1	.	97.8	91.9	74.0
CCC1Oc2ccc(C)cc2N(CC(=O)N(Cc2ccc3c(c2)OCO3)CC2CCCO2)C1=O (centres undefined)	7.9	104.5	95.6	50.3
COc1ccc(N2CCN(Cc3cc(=O)oc4cc(C)c(Cl)cc34)CC2)cc1	2.5	80.2	90.8	24.5*
CCCC1=C(C(=O)OCC)C(/C=C/c2ccccc2)n2ncnc2N1 (centres undefined)	.	43.1*	62.0	18.6*
CCOC(=O)c1ccc(CNC(=O)c2cc3cccc(OC)c3oc2=O)o1	-0.9	102.0	94.1	88.7
SMILES	Jurkat tox 60K	Lung fibro prol	HUVEC inhibit	H69AR inhibit
CCOC(=O)c1cnn(-c2nc(C)nc3sc4c(c23)CCC4)c1N	3.2	81.4	68.0	105.6
CC1(C)SC2[C@H](NC(=O)C(NC(=O)N3CCNC3=O)c3ccccc3)C(=O)N2C1C(=O)O (some centres undefined)	.	102.7	103.4	100.7
Cc1ccccc1-c1nc(CN2CCC(C(=O)N3CCN(c4ccccn4)CC3)CC2)c(C)o1	-1.4	96.7	69.3	55.1
Cc1cc(=O)oc2cc(OCC3CC(c4ccc(Br)cc4)=NO3)ccc12 (centres undefined)	.	97.8	69.0	64.9
COc1ccc(N2CCN(c3ccc(NC(=O)C4CCCCC4)cc3C#N)CC2)cc1	-3.0	95.8	98.5	83.8
O=C(NC1CCCCC1)N1CCN(c2ncccn2)CC1	.	99.7	96.2	98.5
COc1ccc(-c2nnc(Nc3nc4c(OC)cccc4s3)o2)cc1	5.4	91.8	2.9*	61.8
N=c1c(C(=O)NCc2ccco2)cc2c(=O)n3ccccc3nc2n1Cc1ccc(Cl)cc1	7.7	61.1	69.8	25.8*
Cn1c(=O)[nH]c(=O)c2c1nc(N1CCOCC1)n2CCN1CCOCC1	-9.3	107.0	103.1	89.6
Cc1cc(NC(=O)CN2CCN(Cc3ccccc3)CC2)nc2c1c(=O)oc1ccccc12	7.0	64.3	59.9	22.0*
O=C(CSc1nnc(-c2cccs2)n1-c1ccccc1)NCC1CCCO1 (centres undefined)	-0.1	98.0	105.5	92.2
C1CCC(C(CC2CCCCN2)C2CCCCC2)CC1 (centres undefined)	.	1.8*	1.6*	1.3*
COc1ccc(S(=O)(=O)n2nc(OC(=O)c3c(-c4ccccc4Cl)noc3C)cc2N)cc1	0.0	109.9	83.0	28.1*
O=C(CSc1cn(CCNC(=O)c2ccc3ccccc3c2)c2ccccc12)NCc1ccco1	.	98.3	61.9	9.6*
COCCNc1cc(C)c(C#N)c2nc3ccccc3n12	.	87.7	88.3	62.0
CCCCCc1c(C)nc(Nc2nc(C)c3cc(OC)ccc3n2)[nH]c1=O	-5.8	95.9	78.3	69.6
CCn1c2ccccc2c2cc(NC(=O)CSc3nnnn3-c3ccccc3)ccc21	-3.7	79.4	73.0	20.2*
COc1cc(C2Nc3ccc4ncccc4c3C3=C2C(=O)CC(C)(C)C3)cc(OC)c1O (centres undefined)	.	84.6	90.7	77.5
O=C(CCn1nnc(-c2cccs2)n1)NC1CCCCC1	-6.5	102.5	101.6	99.4
CCOc1ccc2nc(NC(=O)CSc3nc4cccnc4n3C)sc2c1	8.8	96.7	68.4	26.5*
CC(C)(C)c1cccc(/C=N/O)c1O	.	102.1	106.9	104.2
COc1ccc(/C(N)=N/OC(=O)CSc2ccccc2)cc1OC	.	106.7	103.4	102.0
CCOC(=O)C1CCN(C(=S)Nc2cc(OC)c(OC)cc2C(=O)OC)CC1	.	101.5	102.7	47.6
CN1CCc2c(C#N)c(N3CCCCC3)nc(NCc3ccccc3)c2C1	.	67.4	10.7*	3.4*
CC1(C)N([O-])C2=C(c3ccccc3C2=O)[N+](=O)C1(C)C	.	101.7	105.5	97.8
SMILES	Jurkat tox 60K	Lung fibro prol	HUVEC inhibit	H69AR inhibit
COCCCn1[nH]c2c3c(ccc2c1=O)C(=O)c1ccccc1C3=O	.	86.6	6.8*	86.0
COc1cc(NC(=O)CSc2nc3ccccc3c(=O)n2C)ccc1NC(=O)c1ccco1	-1.8	70.7	50.0	24.1*
CC(NC(=O)c1cc(-c2ccc3c(c2)OCO3)nc2ccccc12)C(C)(C)C (centres undefined)	.	72.4	76.7	16.3*
COc1ccc(OC)c(C(=O)N2CCC(C(=O)c3ccc(F)cc3)CC2)c1	.	99.3	100.1	78.3
COc1ccc(-n2cnc3cc(NC(=O)c4ccco4)ccc32)cc1	.	92.0	99.2	54.7
CCC(CC)C(=O)Nc1ccc(Cl)c(Cl)c1	.	91.1	91.6	85.0
CCOc1ccc(-c2nnn(CC(=O)Nc3ccccc3OC)n2)cc1OCC	9.5	77.8	42.4	10.9*
COc1cc2[nH]c(=O)n(CCCCCC(=O)N3CCN(c4ccccc4)CC3)c(=O)c2cc1OC	.	96.7	66.2	64.8
